Data reported in ChEMBL document CHEMBL1129250, “Interaction of 1,4-dihydropyridine and pyridine derivatives with adenosine receptors: selectivity for A3 receptors” (J Med Chem, 1996).

Key:
Adenosine receptor A2a = Adenosine receptor A2a (Rattus norvegicus, UniProt P30543); test: Displacement of [3H]-CGS- 21680 binding to Adenosine A2A receptor in rat striatal membranes; format: cell membranes, Membrane
Method in brief: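 Adenosine deaminase (3 units/mL) present during preparation, 30 min preincubation at 30 °C and incubation. At least five competitor concentrations over 3 orders of magnitude.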

[1] = molecular target: Adenosine receptor A2a (Rattus norvegicus) (UniProt P30543); test: Displacement of [3H]-CGS- 21680 from Adenosine A2A receptor in rat striatal membranes; format: cell membranes; settings: Membrane, concentration not given here
Chain of Adenosine receptor A2a (Rattus norvegicus) (P30543 whole entry): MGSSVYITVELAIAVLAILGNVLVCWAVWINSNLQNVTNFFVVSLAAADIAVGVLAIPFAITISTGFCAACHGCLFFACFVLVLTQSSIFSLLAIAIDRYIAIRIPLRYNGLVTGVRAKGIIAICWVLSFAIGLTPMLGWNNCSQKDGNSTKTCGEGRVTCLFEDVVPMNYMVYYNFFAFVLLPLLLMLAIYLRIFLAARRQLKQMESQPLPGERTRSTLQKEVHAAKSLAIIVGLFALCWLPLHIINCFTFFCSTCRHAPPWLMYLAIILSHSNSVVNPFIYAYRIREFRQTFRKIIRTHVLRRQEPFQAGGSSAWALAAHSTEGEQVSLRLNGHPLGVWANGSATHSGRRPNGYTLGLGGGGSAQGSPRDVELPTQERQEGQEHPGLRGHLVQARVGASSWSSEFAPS
Method in brief: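 Rat striatal membranes with [3H]CGS 21680. Adenosine deaminase (3 units/mL) present during preparation, 30 min preincubation at 30 °C and incubation. At least five competitor concentrations over 3 orders of magnitude.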

Adenosine receptor A3 [2] = molecular target: T1, Adenosine receptor A3 (Rattus norvegicus, UniProt P28647); test: Binding affinity against rat Adenosine A3 receptor from CHO cells; format: cell-based
T1 sequence (P28647 whole entry): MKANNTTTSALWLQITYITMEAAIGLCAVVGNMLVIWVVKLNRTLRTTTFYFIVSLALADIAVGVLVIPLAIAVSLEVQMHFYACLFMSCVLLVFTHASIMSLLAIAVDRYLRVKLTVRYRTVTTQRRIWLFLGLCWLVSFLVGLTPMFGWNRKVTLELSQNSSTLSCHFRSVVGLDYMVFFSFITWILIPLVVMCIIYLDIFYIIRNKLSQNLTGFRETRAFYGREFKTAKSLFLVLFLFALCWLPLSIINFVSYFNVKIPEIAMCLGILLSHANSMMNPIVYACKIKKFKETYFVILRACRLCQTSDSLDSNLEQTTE
Method in brief: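 CHO cell membranes stably expressing cloned rat A3 receptor. Nonspecific binding defined with 100 μM R-PIA. Filtration assay. IC50 converted to Ki by Cheng–Prusoff.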

[3] = molecular target: T2, Adenosine receptor A3 (Rattus norvegicus) (UniProt P28647); test: Inhibition of adenylyl cyclase by A3 agonist IB-MECA(10e-6M) in CHO cell membranes expressing rat Adenosine A3 receptor; format: functional, cell-based
T2 sequence (whole entry): T1 sequence (P28647 whole entry)
Method in brief: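 Membranes from CHO cells stably expressing rat A3 receptor. Stimulated with 1 μM forskolin and [α-32P]ATP. Test compounds at 10 μM against the stated IB-MECA concentration. Stop buffer contained [3H]cyclic AMP. Reported as percent inhibition; significance by t-test.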

[4] = molecular target: T3, Equilibrative nucleoside transporter 1 (Rattus norvegicus, UniProt O54698); test: Ability to displace radioligand from Na+ independent Adenosine transporter in rat
T3 sequence (O54698 whole entry): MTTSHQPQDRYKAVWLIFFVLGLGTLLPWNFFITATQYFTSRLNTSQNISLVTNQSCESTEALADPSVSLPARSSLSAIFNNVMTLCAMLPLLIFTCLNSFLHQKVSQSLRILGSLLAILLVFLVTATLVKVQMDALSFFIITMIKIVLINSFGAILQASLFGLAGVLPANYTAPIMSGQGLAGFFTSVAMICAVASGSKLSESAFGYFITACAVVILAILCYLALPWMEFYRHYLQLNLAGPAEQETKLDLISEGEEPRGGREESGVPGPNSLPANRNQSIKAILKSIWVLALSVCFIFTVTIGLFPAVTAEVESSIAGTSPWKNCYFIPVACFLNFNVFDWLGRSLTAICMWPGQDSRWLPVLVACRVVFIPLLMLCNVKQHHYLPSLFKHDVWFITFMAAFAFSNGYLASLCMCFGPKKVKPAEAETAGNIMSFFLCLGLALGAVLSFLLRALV
Method in brief: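 Rat forebrain membranes incubated 30 min at 23 °C with 0.7 nM [3H]NBI and varying competitor concentrations in 50 mM Tris, pH 7.4. Ki or percent of specific binding displaced.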

[5] = molecular target: T4, Voltage-gated L-type calcium channel (Rattus norvegicus, UniProt P22002+Q02485+P27732); test: Inhibition of [3H]isradipine binding to L-type [Ca2+] channel of rat brain membranes; format: cell membranes, Membrane
Method in brief: (§1)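 Rat brain membranes (~100 μg protein) incubated 1 h at 25 °C with 0.1 nM [3H]isradipine and varying competitor in 50 mM Tris, pH 7.4. Nonspecific binding with 10 μM nitrendipine.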

Adenosine receptor A3 [6] = molecular target: T5, Adenosine receptor A3 (Homo sapiens, UniProt P0DMS8); test: Displacement of [125]AB-MECA binding to human Adenosine A3 receptor expressed in HEK cells; format: cell-based, HEK293
T5 sequence (P0DMS8 whole entry): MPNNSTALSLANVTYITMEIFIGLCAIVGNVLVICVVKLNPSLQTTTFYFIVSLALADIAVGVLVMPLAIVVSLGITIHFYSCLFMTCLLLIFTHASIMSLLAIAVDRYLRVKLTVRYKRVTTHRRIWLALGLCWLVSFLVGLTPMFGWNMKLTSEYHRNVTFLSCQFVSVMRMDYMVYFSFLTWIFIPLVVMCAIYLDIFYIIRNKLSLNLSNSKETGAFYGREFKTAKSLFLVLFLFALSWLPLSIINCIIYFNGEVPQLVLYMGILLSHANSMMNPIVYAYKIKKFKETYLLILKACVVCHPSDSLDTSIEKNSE

Adenosine receptor A1 = molecular target: T6, Adenosine receptor A1 (Rattus norvegicus, UniProt P25099); test: (§2) Displacement of [3H](R)-PIA binding to Adenosine A1 receptor in rat brain membranes; format: cell membranes
T6 sequence (P25099 whole entry): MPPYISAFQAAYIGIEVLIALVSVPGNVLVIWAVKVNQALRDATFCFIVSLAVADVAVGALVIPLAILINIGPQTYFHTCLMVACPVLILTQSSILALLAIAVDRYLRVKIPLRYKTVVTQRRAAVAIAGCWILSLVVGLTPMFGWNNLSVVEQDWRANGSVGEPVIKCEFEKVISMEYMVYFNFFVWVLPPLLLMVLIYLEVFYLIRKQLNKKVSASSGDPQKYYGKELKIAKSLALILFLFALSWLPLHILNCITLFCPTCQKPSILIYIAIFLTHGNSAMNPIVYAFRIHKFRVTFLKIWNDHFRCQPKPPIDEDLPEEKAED

[7] = molecular target: T4, Voltage-gated L-type calcium channel; test: Inhibition of [3H]-isradipine binding to L-type [Ca2+] channel of rat brain membranes; format: cell membranes, Membrane; method in brief: as §1
[8] = molecular target: T7, Adenosine receptor A1 (Rattus norvegicus) (UniProt P25099); test: as §2; format: cell membranes; settings: concentration not given here
T7 sequence (whole entry): T6 sequence (P25099 whole entry)
Method in brief: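 Rat cerebral cortex membranes with [3H]-(R)-PIA. Adenosine deaminase (3 units/mL) present during membrane preparation, during a 30 min preincubation at 30 °C and during incubation. Competitor at ≥5 concentrations spanning 3 log units, DMSO ≤2%.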

Chain of Adenosine receptor A2a (P30543 whole entry): as the sequence (P30543 whole entry) above

Structure (SMILES) | Ki (Adenosine receptor A2a; read-out: Ki) | other results
COc1ccc(C2C=CNC=C2)cc1 | 71 µM | 
CCO/C(O)=C1\C(C)=NC(C)=C(C(=O)OC)C1CC(C)CCC=C(C)C (centres undefined) | 23.1 µM | 
COCCO/C(O)=C1\C(C)=NC(C)=C(C(=O)OC)C1C (centres undefined) |  | inhibition [1]: 37%
CCCCC1=C(C(=O)OCC)C(C)/C(=C(/O)OCC)C(C)=N1 (centres undefined) | 38 µM | 
COC(=O)C1=C(C)NC(C)=C(C(=O)OCCN(C)Cc2ccccc2)C1c1cccc([N+](=O)[O-])c1 (centres undefined) [NICARDIPINE] |  | Ki (Adenosine receptor A3 [2]): 11 µM; inhibition [3]: 27.2%; Ki [4]: 5.36 µM
COC(=O)C1=C(C)NC(C)=C(C(=O)OCCCN2CCC(c3ccccc3)(c3ccccc3)CC2)[C@@H]1c1cccc([N+](=O)[O-])c1 [DEXNIGULDIPINE] |  | Ki (Adenosine receptor A2a): Not Active
CCOC(=O)C1=C(C)NC(C)=C(C(=O)OC)C1/C=C/c1ccccc1 (centres undefined) | 49.3 µM | Ki (Adenosine receptor A3 [2]): 12.1 µM; Ki (Adenosine receptor A3 [6]): 0.67 µM; Ki (Adenosine receptor A1): 16.1 µM; Ki [7]: 0.694 µM
CCO/C(O)=C1\C(C)=NC(C)=C(C(=O)OC)C1C (stereo in doubt; 1) | 46.1 µM | 
CCOC(=O)C1=C(c2ccccc2)N=C(C)/C(=C(\O)OCC)C1C (stereo in doubt; 30) | 28.4 µM | Inhibition [5]: < 10%
CCOC(=O)C1=C(C)NC(C)=C(C(=O)OC)C1C#Cc1ccccc1 (centres undefined) |  | Inhibition [5]: 23%
CCO/C(O)=C1\C(C)=NC(C)=C(C(=O)OC)C1c1ccccc1C(F)(F)F (centres undefined) | 20.7 µM | 
CCO/C(O)=C1\C(C)=NC(C)=C(C(=O)OC)C1c1ccc([N+](=O)[O-])cc1 (centres undefined) | 35.6 µM | inhibition [8]: 37%
CCO/C(O)=C1\C(C)=NC(C)=C(C(=O)OC)C1c1ccc(O)c(OC)c1 (centres undefined) | 56.8 µM | 
CCOC(=O)C1=C(c2ccccc2)N=C(C)/C(=C(\O)OCC)C1C (stereo in doubt; 27) | 35.9 µM | Inhibition [5]: 17%
CCOC(=O)C1=C(C)NC(C)=C(C(=O)OC)C1c1cccc([N+](=O)[O-])c1 (centres undefined) [NITRENDIPINE] | 23 µM | Ki (Adenosine receptor A3 [6]): 8.3 µM; Ki (Adenosine receptor A1): 8.96 µM

Continued by falling Ki (Adenosine receptor A2a; read-out: Ki), values first:

Ki (Adenosine receptor A2a; read-out: Ki) | Structure (SMILES) | other results
12.7 µM | CCO/C(O)=C1\C(C)=NC(C)=C(C(=O)OC)C1c1ccc(OC)cc1 (centres undefined) | 
11.5 µM | CCCC1C(C(=O)OCC)=C(C)N=C(C)/C1=C(\O)OC (centres undefined) | 
9.72 µM | CO/C(O)=C1/C(C)=NC(C)=C(C(=O)OCc2ccccc2)C1C (centres undefined) | 
9.56 µM | CCO/C(O)=C1\C(C)=NC(C)=C(C(=O)OC)C1CC (centres undefined) | 
8.96 µM | CCO/C(O)=C1\C(C)=NC(C)=C(C(=O)OC)C1C (stereo in doubt; 29) | 
7.1 µM | CCO/C(O)=C1/C(C)=NC(C)=C(C(=O)OCCSc2ccccc2)C1C (centres undefined) | 
6.71 µM | CCO/C(O)=C1\C(C)=NC(C)=C(C(=O)OC)C1CCc1ccccc1 (centres undefined) | 
5.27 µM | CCO/C(O)=C1\C(C)=NC(C)=C(C(=O)OC)C1c1ccc2c(c1)OCO2 (centres undefined) | Ki (Adenosine receptor A3 [6]): 4.58 µM; Ki (Adenosine receptor A1): 3.66 µM
4.77 µM | CCOC(=O)C1=C(c2ccccc2)N=C(C)/C(=C(/O)OCC)C1/C=C/c1ccccc1 (centres undefined) | Inhibition [5]: < 10%
2.74 µM | CCOC(=O)C1=C(C)NC(C)=C(C(=O)OC)C1c1ccccc1 (centres undefined) | 
